Assays:
Assay type in all cases: functional
[1] = system: Rattus norvegicus; test: Antisecretory activity in gastric fistula rat when administered per orally; conditions: Stomach, po
In short: (§1)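 Chronic gastric fistula rats dosed orally. Activity was taken as percent inhibition of gastric acid secretion. The dose giving 50% inhibition (ED50) was calculated by probit analysis.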

[2] = system: Rattus norvegicus; test: Cytoprotective activity in rat when administered 50 mg/kg perorally (Ethyl alcohol as necrotic agent); conditions: route oral
In short: (§2)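 Food was withheld for 24 h and water for 1½–18 h. Rats were dosed orally (3–12 mL vehicle/kg) 60 min before 100% ethanol, 3.0 mL/kg by gavage. They were killed 60 min after insult, and the stomach was opened along the lesser curvature and photographed. Lesion area score ÷4 gave mm²; group mean was compared with controls as % inhibition. Five animals per dose, standard error.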

[3] = system: Rattus norvegicus; test: Cytoprotective activity in rats when administered 50 mg/kg perorally per orally (Hydrochloric acid as necrotic agent); conditions: route oral
In short: as §2, with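 “0.75 N HCl,” for “100% ethanol,”, “greater” for “lesser”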

[4] = system: Rattus norvegicus; test: Antisecretory activity in gastric fistula rat when administered perorally; conditions: Stomach, po; in short: as §1
[5] = system: Rattus norvegicus; test: Cytoprotective activity in rats when administered 50 mg/kg perorally (Hydrochloric acid as necrotic agent); conditions: route oral
In short: as §2, with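 “0.75 N HCl,” for “100% ethanol,”, “greater” for “lesser”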

[6] = system: Rattus norvegicus; test: Cytoprotective activity in rats when administered 0.10 mg/kg perorally per orally (Hydrochloric acid as necrotic agent); conditions: route oral
In short: as §2, with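 “0.75 N HCl,” for “100% ethanol,”, “greater” for “lesser”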

[7] = system: Rattus norvegicus; test: Cytoprotective activity in rat when administered 0.25 mg/kg perorally (Ethyl alcohol as necrotic agent); conditions: route oral; in short: as §2
[8] = system: Rattus norvegicus; test: Cytoprotective activity in rat when administered 30 mg/kg perorally (Ethyl alcohol as necrotic agent); conditions: route oral; in short: as §2
[9] = system: Rattus norvegicus; test: Cytoprotective activity in rats when administered 30 mg/kg perorally (Hydrochloric acid as necrotic agent); conditions: route oral
In short: as §2, with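 “0.75 N HCl,” for “100% ethanol,”, “greater” for “lesser”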

[10] = system: Rattus norvegicus; test: Cytoprotective activity in rats when administered 100 mg/kg perorally (Hydrochloric acid as necrotic agent); conditions: route oral
In short: as §2, with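 “0.75 N HCl,” for “100% ethanol,”, “greater” for “lesser”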

SMILES	inhibition in vivo at 50 mg/kg [2] [%]	ED50 [4] [mg/kg]	inhibition in vivo at 50 mg/kg [5] [%]	also measured
Cc1nc2ccccn2c1CSCC/N=c1/c(O)c(O)c1=N	0			ED50 [1]: > 25 mg/kg; inhibition in vivo at 50 mg/kg [3]: 34%
Cc1nc2ccccn2c1CSCCNc1nsnc1N	70	> 25	24	
CCCCC[C@H](O)/C=C/[C@H]1[C@H](O)CC(=O)[C@@H]1C/C=C\CCCC(=O)O [DINOPROSTONE]				ED50 [1]: 0.83 mg/kg; inhibition in vivo at 0.1 mg/kg [6]: 70%; inhibition in vivo at 0.25 mg/kg [7]: 89%
Cc1nc2ccccn2c1C(C)SCCNc1nsnc1N (configuration not stated)	54	> 25	51	
C/N=C(/NC#N)NCCSCc1c(C)nc2ccccn12		> 25	60	inhibition in vivo at 30 mg/kg [8]: 97%
Cc1nc2ccccn2c1CSCCNc1n[s+]([O-])nc1N (configuration not stated)	2	> 25		
Cc1nc2c(OCc3ccccc3)cccn2c1C(C)SCCNc1nsnc1N (configuration not stated)		> 25		inhibition in vivo at 30 mg/kg [9]: 62%; inhibition in vivo at 30 mg/kg [8]: 84%
Cc1nc2ccccn2c1C(C)SCC/N=c1/c(O)c(O)c1=N (configuration not stated)	7			ED50 [1]: > 25 mg/kg; inhibition in vivo at 50 mg/kg [3]: 27%
Cc1nc2c(OCc3ccccc3)cccn2c1C(C)SCCNc1n[s+]([O-])nc1N (configuration not stated)	57	> 25	57	
Cc1nc2c(OCc3ccccc3)cccn2c1CC#N		0.9		inhibition in vivo at 100 mg/kg [10]: 68%; inhibition in vivo at 30 mg/kg [8]: 90%
Cc1nc2ccccn2c1C(C)SCCNc1n[s+]([O-])nc1N (configuration not stated)	47	> 25	36	
